What all share (format): cell-based
Data set [1] deals with T1, Estrogen receptor (Homo sapiens) (UniProt P03372).
T1 sequence (whole entry): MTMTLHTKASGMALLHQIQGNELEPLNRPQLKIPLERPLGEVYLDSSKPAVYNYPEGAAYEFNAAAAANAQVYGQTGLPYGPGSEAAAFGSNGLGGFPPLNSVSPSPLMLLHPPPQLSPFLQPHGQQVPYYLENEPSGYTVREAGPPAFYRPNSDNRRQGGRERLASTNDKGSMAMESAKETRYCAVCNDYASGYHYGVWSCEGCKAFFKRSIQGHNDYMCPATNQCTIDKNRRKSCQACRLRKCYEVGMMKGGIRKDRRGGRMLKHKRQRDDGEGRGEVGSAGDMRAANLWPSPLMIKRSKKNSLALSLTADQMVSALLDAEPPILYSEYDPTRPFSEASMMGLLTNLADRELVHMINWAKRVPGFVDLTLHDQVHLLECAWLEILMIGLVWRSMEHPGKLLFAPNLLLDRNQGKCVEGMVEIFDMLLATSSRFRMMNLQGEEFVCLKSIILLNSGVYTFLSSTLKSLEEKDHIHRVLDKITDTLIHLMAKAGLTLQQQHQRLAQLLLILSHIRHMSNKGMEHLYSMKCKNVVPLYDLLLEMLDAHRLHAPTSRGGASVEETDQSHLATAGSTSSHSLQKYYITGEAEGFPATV
The data set is described as follows: Downregulation of ERalpha expression in human MCF7 cells at 10 uM after 6 hrs in presence of proteasome inhibitor MG132 by Western blot method relative to lamin B. The method in brief: (§1)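 MCF-7 cells kept in DMEM with 10% FBS, kanamycin and 10 μg/mL insulin, then exposed to compounds for 6 h. Lysates made in SDS buffer (0.1 M Tris-HCl pH 8.0, 10% glycerol, 1% SDS), boiled, BCA-normalized and run on SDS-PAGE. Blots probed with anti-ERα, AR, AhR or VDR and β-actin or lamin B. Chemiluminescence quantified as target/loading-protein ratio; means ± S.E., n=3.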

Data set [2] addresses T2, Vitamin D3 receptor (Homo sapiens) (UniProt P11473).
T2 sequence (whole entry): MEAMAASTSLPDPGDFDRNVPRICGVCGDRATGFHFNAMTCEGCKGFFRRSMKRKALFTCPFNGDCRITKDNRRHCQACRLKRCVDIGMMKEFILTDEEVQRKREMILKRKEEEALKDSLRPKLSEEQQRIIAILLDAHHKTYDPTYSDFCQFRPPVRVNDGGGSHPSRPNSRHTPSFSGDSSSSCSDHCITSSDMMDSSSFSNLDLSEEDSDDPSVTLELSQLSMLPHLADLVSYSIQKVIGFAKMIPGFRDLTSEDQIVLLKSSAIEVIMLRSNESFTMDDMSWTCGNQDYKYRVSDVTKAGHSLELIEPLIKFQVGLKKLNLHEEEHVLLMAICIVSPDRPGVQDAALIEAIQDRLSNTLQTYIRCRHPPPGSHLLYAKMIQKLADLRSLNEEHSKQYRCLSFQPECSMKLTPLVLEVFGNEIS
The data set is described as follows: Downregulation of VDR expression in human MCF7 cells at 3 uM after 6 hrs by Western blot method relative to lamin B. The method in brief:
as §1

Data set [3] addresses T2, Vitamin D3 receptor (Homo sapiens). As to the kind of experiment: Downregulation of VDR expression in human MCF7 cells at 10 uM after 6 hrs in presence of proteasome inhibitor MG132 by Western blot method relative to lamin B. The method in brief:
as §1

Data set [4] has as its target T1, Estrogen receptor (Homo sapiens). The data set is described as follows: Downregulation of ERalpha expression in human MCF7 cells at 1 uM after 6 hrs in presence of proteasome inhibitor MG132 by Western blot method relative to lamin B. The essentials:
as §1

The target is the same in data set [5]. As to the kind of experiment: Downregulation of ERalpha expression in human MCF7 cells after 6 hrs by Western blot method. The essentials:
as §1

Data set [6] has the same target. The data set is described as follows: Downregulation of ERalpha expression in human MCF7 cells at 3 uM after 6 hrs by Western blot method relative to beta-actin. The method in brief:
as §1
A general note: A western blot detects proteins with antibodies after separation by electrophoresis.

Data set [7] has the same target. The data set is described as follows: Downregulation of ERalpha expression in human MCF7 cells at 10 uM after 6 hrs by Western blot method relative to lamin B. The method in brief: as §1
The target is the same in data set [8]. The data set is described as follows: Downregulation of ERalpha expression in human MCF7 cells at 1 uM after 6 hrs by Western blot method relative to lamin B. The essentials: as §1
Data set [9] concerns the target T3, Aryl hydrocarbon receptor (Homo sapiens, UniProt P35869).
T3 sequence (P35869 whole entry): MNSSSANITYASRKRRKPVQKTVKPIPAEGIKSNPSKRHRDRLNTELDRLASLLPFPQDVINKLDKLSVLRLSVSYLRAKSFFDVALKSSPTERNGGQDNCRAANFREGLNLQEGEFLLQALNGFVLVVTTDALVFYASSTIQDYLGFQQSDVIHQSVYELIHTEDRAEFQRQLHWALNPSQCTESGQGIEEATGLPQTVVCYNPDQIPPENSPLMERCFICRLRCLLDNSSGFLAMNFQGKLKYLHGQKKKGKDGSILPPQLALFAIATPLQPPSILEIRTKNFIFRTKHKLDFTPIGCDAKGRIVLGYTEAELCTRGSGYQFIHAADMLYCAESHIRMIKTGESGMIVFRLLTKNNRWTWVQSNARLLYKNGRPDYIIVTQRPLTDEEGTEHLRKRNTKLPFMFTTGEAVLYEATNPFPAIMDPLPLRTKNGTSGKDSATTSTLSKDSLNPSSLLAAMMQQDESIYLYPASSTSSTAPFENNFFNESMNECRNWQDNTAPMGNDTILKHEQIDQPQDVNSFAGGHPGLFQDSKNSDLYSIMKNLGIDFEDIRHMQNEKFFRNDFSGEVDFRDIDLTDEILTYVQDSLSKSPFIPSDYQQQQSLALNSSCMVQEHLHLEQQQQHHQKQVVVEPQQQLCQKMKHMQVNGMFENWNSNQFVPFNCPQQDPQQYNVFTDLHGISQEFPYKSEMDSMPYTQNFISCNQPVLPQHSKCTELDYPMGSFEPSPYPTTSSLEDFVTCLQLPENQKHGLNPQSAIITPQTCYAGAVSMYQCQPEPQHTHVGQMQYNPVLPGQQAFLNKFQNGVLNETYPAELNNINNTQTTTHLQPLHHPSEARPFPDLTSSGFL
The data set is described as follows: Downregulation of AhR expression in human MCF7 cells at 1 uM after 6 hrs by Western blot method relative to lamin B. Conditions: mcf7, 6 h. The essentials: as §1

Data set [10] concerns the target T2, Vitamin D3 receptor (Homo sapiens). The data set is described as follows: Downregulation of VDR expression in human MCF7 cells at 3 uM after 6 hrs in presence of proteasome inhibitor MG132 by Western blot method relative to lamin B. The method in brief:
as §1

The target is the same in data set [11]. The data set is described as follows: Downregulation of VDR expression in human MCF7 cells at 10 uM after 6 hrs by Western blot method relative to lamin B. The method in brief:
as §1

Another data set deals with T4, Estrogen receptor (Homo sapiens, UniProt P03372).
T4 sequence (P03372 whole entry): T1 sequence (whole entry)
The data set is described as follows: Antagonist activity at GAL4-fused human ERalpha LBD expressed in HEK293 cells assessed as inhibition of 17beta-estradiol-induced transcriptional activation after 16 to 20 hrs by luciferase reporter gene assay. The method in brief:
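HEK293 cells grown in phenol red-free DMEM with 10% FBS at 37 °C, 5% CO2. Calcium phosphate co-transfection with GAL4-hERα LBD plasmid, MH100x4-tk-luciferase reporter and β-galactosidase normalization plasmid. Compounds added 8 h post-transfection with 0.3 nM 17β-estradiol; harvested 16–20 h later. Luciferase normalized to β-galactosidase; means of triplicate assays.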
A general note: Reporter assays use an easily measured gene product as a stand-in for the process of interest.

Molecules are shown by their SMILES.

For the compound `CCCCCCCCCCNCCOc1ccc(C(CCC)(CCC)c2ccc(O)c(C)c2)cc1C`, the Activity in [1] is 105%; in data set [2], 99%; in data set [3], 86%; in data set [4], 117%; in [5], “Dose-dependent effect”; in data set [6] it was 57%. Besides, the Activity in data set [7] was 32 to 44%; in [8], 58 to 76%; in data set [9] it was 87%; in data set [10] it was 83%; in data set [11], 80%. For the same compound, on Estrogen receptor, the 50% inhibitory concentration (IC50) worked out at 45 nM.

In general, IC50 refers to the point on the concentration scale where inhibition reaches its midpoint.

For the origin of these results see ChEMBL document CHEMBL4138058, “Design and synthesis of novel selective estrogen receptor degradation inducers based on the diphenylheptane skeleton” (Medchemcomm, 2017).
